Laboratory results published in ChEMBL document CHEMBL1154832, “Synthesis and antitumor activity of new dihydropyridine thioglycosides and their corresponding dehydrogenated forms” (Eur J Med Chem, 2010).

Columns and labels:
HepG2 = assay: Antitumor activity against human HepG2 cells xenografted in Swiss albino mouse assessed as increase in life span at 10 ug/kg, ip for 10 consecutive days relative to control; assay type: functional
Procedure, shortened: (§1)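 Male Swiss albino mice (20 ± 2 g), acclimatised one week at 25–27 °C, 12 h light/dark. Ascites tumour established by i.p. inoculation of 1 × 10⁶ viable cells. Dosing began 24 h after inoculation, i.p. daily for 10 consecutive days. DMSO vehicle control group; cisplatine 2 mg/kg i.p. for 10 days as reference. Survival time recorded and % increase in life span derived; mean ± SE, n = 10 mice.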

HeLa = assay: Antitumor activity against human HeLa cells xenografted in Swiss albino mouse assessed as increase in life span at 10 ug/kg, ip for 10 consecutive days relative to control; assay type: functional; procedure, shortened: as §1
Mus musculus [1] = assay: Acute toxicity in ip dosed Swiss albino mouse inoculated with human HeLa cells assessed as mortality measured up to two weeks; assay type: organism-based; conditions: in vivo
Procedure, shortened: (§2)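 Adult Swiss albino mice fasted 12 h, randomised into groups of 10. Single i.p. administration at graded doses, 1 ml/kg body weight; controls received vehicle alone. Food and water given immediately after dosing. Mortality followed for up to two weeks. LD50 taken as the dose giving 50% mortality.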

Mus musculus [2] = assay: Acute toxicity in ip dosed Swiss albino mouse xenografted with human HepG2 cells assessed as mortality measured up to two weeks; assay type: organism-based; conditions: in vivo; procedure, shortened: as §2

Structure (SMILES)	Activity (HepG2)	Activity (HeLa)	LD50 (Mus musculus [1])	LD50 (Mus musculus [2])
COc1ccc(C2C(C#N)=C(N)NC(S[C@@H]3O[C@H](OC(C)=O)[C@@H](OC(=O)O)[C@H](OC(C)=O)[C@H]3OC(C)=O)=C2C#N)cc1 (stereo not given in full)	39%	25%	0.16 mg/kg	0.15 mg/kg
N#Cc1c(N)nc(S[C@@H]2O[C@H](O)[C@H](O)[C@H](O)[C@H]2O)c(C#N)c1-c1ccc2ccccc2c1	57%	53%	0.125 mg/kg	0.145 mg/kg
CC(=O)O[C@H]1O[C@@H](SC2=C(C#N)C(c3ccccc3)C(C#N)=C(N)N2)[C@H](OC(C)=O)[C@@H](OC(C)=O)[C@@H]1OC(=O)O (stereo not given in full)	29%	30%	0.075 mg/kg	0.08 mg/kg
COc1ccc(C2C(C#N)=C(N)NC(S[C@@H]3O[C@H](O)[C@H](O)[C@H](O)[C@H]3O)=C2C#N)cc1 (stereo not given in full)	63%	44%	0.08 mg/kg	0.06 mg/kg
CC(=O)O[C@H]1O[C@@H](SC2=C(C#N)C(c3ccc(Br)cc3)C(C#N)=C(N)N2)[C@H](OC(C)=O)[C@@H](OC(C)=O)[C@@H]1OC(=O)O (stereo not given in full)	31%	29%	0.09 mg/kg	0.09 mg/kg
N#Cc1c(N)nc(S[C@@H]2O[C@H](O)[C@@H](O)[C@H](O)[C@H]2O)c(C#N)c1-c1ccc(Br)cc1	60%	50%	0.12 mg/kg	0.105 mg/kg
COc1ccc(C2C(C#N)=C(N)NC(S[C@@H]3O[C@H](O)[C@@H](O)[C@H](O)[C@H]3O)=C2C#N)cc1 (stereo not given in full)	69%	55%	0.095 mg/kg	0.11 mg/kg
CC(=O)O[C@H]1O[C@@H](Sc2nc(N)c(C#N)c(-c3ccc4ccccc4c3)c2C#N)[C@H](OC(C)=O)[C@@H](OC(C)=O)[C@@H]1OC(C)=O	49%	40%	0.06 mg/kg	0.06 mg/kg
N#CC1=C(N)NC(S[C@@H]2O[C@H](O)[C@@H](O)[C@H](O)[C@H]2O)=C(C#N)C1c1ccc2ccccc2c1 (stereo not given in full)	50%	39%	0.115 mg/kg	0.11 mg/kg
CC(=O)O[C@H]1O[C@@H](Sc2nc(N)c(C#N)c(-c3ccccc3)c2C#N)[C@H](OC(C)=O)[C@@H](OC(C)=O)[C@H]1OC(C)=O	43%	38%	0.06 mg/kg	0.065 mg/kg
COc1ccc(-c2c(C#N)c(N)nc(S[C@@H]3O[C@H](O)[C@H](O)[C@H](O)[C@H]3O)c2C#N)cc1	56%	47%	0.13 mg/kg	0.115 mg/kg
N#Cc1c(N)nc(S[C@@H]2O[C@H](O)[C@@H](O)[C@H](O)[C@H]2O)c(C#N)c1-c1ccc2ccccc2c1	58%	51%	0.11 mg/kg	0.13 mg/kg
CC(=O)O[C@H]1O[C@@H](Sc2nc(N)c(C#N)c(-c3ccc(Br)cc3)c2C#N)[C@H](OC(C)=O)[C@@H](OC(C)=O)[C@@H]1OC(C)=O	48%	46%	0.075 mg/kg	0.065 mg/kg
CC(=O)O[C@H]1O[C@@H](Sc2nc(N)c(C#N)c(-c3ccc4ccccc4c3)c2C#N)[C@H](OC(C)=O)[C@@H](OC(C)=O)[C@H]1OC(C)=O	50%	39%	0.135 mg/kg	0.125 mg/kg
COc1ccc(C2C(C#N)=C(N)NC(S[C@@H]3O[C@H](OC(C)=O)[C@H](OC(=O)O)[C@H](OC(C)=O)[C@H]3OC(C)=O)=C2C#N)cc1 (stereo not given in full)	30%	30%	0.065 mg/kg	0.06 mg/kg
CC(=O)O[C@H]1O[C@@H](SC2=C(C#N)C(c3ccc([N+](=O)[O-])cc3)C(C#N)=C(N)N2)[C@H](OC(C)=O)[C@@H](OC(C)=O)[C@@H]1OC(=O)O (stereo not given in full)	34%	27%	0.07 mg/kg	0.085 mg/kg
COc1ccc(-c2c(C#N)c(N)nc(S[C@@H]3O[C@H](OC(C)=O)[C@H](OC(C)=O)[C@H](OC(C)=O)[C@H]3OC(C)=O)c2C#N)cc1	48%	47%	0.07 mg/kg	0.065 mg/kg
CC(=O)O[C@H]1O[C@@H](SC2=C(C#N)C(c3ccccc3)C(C#N)=C(N)N2)[C@H](OC(C)=O)[C@@H](OC(C)=O)[C@H]1OC(=O)O (stereo not given in full)	34%	30%	0.06 mg/kg	0.07 mg/kg
CC(=O)O[C@H]1O[C@@H](SC2=C(C#N)C(c3ccc4ccccc4c3)C(C#N)=C(N)N2)[C@H](OC(C)=O)[C@@H](OC(C)=O)[C@H]1OC(=O)O (stereo not given in full)	38%	31%	0.07 mg/kg	0.065 mg/kg
N#CC1=C(N)NC(S[C@@H]2O[C@H](O)[C@H](O)[C@H](O)[C@H]2O)=C(C#N)C1c1ccc2ccccc2c1 (stereo not given in full)	60%	45%	0.12 mg/kg	0.13 mg/kg
